# B2AR ag – human beta-2 adrenergic receptor agonism by FAP; P07550; Am2.2-beta2AR cells, FAP receptor internalization, flow cytometry; response, % (no concentration beside the values); 0.43% of 340,000 active; AID 504454;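 active means response above a set limit, near 3 SD of response in nonfluorescent compounds, cut at about 42% in these data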
# Target sequence (P07550 whole entry, looked up): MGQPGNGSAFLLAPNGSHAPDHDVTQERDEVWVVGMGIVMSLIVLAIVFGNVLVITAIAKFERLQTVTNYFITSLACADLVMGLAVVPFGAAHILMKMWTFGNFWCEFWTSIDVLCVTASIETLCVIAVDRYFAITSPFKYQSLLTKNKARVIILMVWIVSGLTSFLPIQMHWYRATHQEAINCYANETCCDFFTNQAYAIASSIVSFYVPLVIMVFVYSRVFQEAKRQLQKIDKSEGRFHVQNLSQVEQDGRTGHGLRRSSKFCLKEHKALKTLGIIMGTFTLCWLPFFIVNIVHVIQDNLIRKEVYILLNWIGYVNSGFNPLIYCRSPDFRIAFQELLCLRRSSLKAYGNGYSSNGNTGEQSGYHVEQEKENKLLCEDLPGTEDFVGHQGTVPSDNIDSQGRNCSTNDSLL
# Exocytosis inh – blocks lytic granule exocytosis | TALL-104 LAMP-1 surface exposure, flow cytometry; cells stimulated with thapsigargin and PMA | inhibition, % at 10 µM | 0.66% of 360,000 active;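 active means inhibition above about 55%, limit read from the data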
# rCAG binder-1 – binds r(CAG) RNA repeats; r(CAG) RNA repeat, TO-PRO-1 dye displacement fluorescence; inhibition, % at 3 µM; 1.3% of 370,000 active; AID 651821;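 active means inhibition above the plate cutoff, the mean of all test compounds on that plate plus 3 SD, cut at about 35% in these data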;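 further: higher means more dye released from RNA so lower well fluorescence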
# MPTP inh – inhibitors of mitochondrial permeability transition pore; 1.4% of 360,000 active; isolated mouse mitochondria, Ca2+ swelling absorbance, 30 min; AID 602449; inhibition, % at 10 µM;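 active means inhibition of 50% or more, scaled per plate between neutral and stimulator controls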
# T cell modulator – T cell immune modulators affecting CD8 T cell-vesicle binding | response (vesicle binding), % at 7 µM | 2C CD8+ T cell-vesicle binding, flow cytometry; hits give low values | AID 2052 | 0.068% of 330,000 active;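 active means response, share of CD8 T cells binding vesicles, and their 90th percentile fluorescence all below set limits, cut at about 80% in these data, passing the limit was not always enough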;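 further: values below 100% mean blocked vesicle binding to the CD8+ T cells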
#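 Benchmarks: naked versus QL9-loaded vesicles / Assay system: purified 2C TCR transgenic mouse naive CD8+ T cells / Technique: high-throughput flow cytometry with anti-B7-1 and anti-CD8 staining / Timing: Cell–vesicle co-incubation 1.5 h at 37 °C, staining 20 min on ice / Read-out: percent CD8+ FL2 mean versus row control / Probe or stimulus: QL9-loaded Drosophila micro-vesicles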
# V-ATPase pH – alters yeast V-ATPase proton transport | 0.37% of 350,000 active | S. cerevisiae, pHLuorin cytosolic pH fluorescence | response, % at 10 µM; in the data active means response mostly above about 7.3%, no sharp cut-off; inactive means mostly below about 5.4%; further: actives read high
# rCAG bind conf – r(CAG) RNA repeat binding, confirmation; AID 652065; shares compounds with rCAG binder-1; inhibition, % at 3 µM; 70% of 4,300 active; TO-PRO-1 dye displacement fluorescence;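 active means inhibition above a per-plate cutoff, the mean inhibition of sample wells plus 3 SD, cut at about 35% in these data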;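 further: loss of TO-PRO-1 fluorescence as compound displaces dye from 1x1 AA loop RNA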
# DNA CAG counter – disrupts DNA CAG TO-PRO-1 complex, flagging rCAG hits; d(CAG) DNA oligo TO-PRO-1 dye displacement, fluorescence; shares compounds with rCAG binder-1; 94% of 4,300 active; inhibition, % at 3 µM;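 active means inhibition above its plate's cutoff, the mean test-well inhibition plus 3 SD, cut at about 4.8% in these data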;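 further: hits displace the dye from DNA and so lower well fluorescence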
# dCAG dye DR – counter-screen for rCAG binders: inhibitors of DNA CAG TO-PRO-1 complex | shares compounds with rCAG binder-1 | DNA CAG/GTC duplex TO-PRO-1 dye displacement fluorescence | IC50, µM | 20% of 250 active | AID 686960; in the data active means IC50 below about 10 µM
# dCAG TOPRO ctr – DNA CAG dye complex inhibition, late stage dose response; shares compounds with rCAG binder-1; d(CAG) DNA duplex TO-PRO-1 dye displacement, fluorescence; IC50, µM; 80% of 30 active
# rCAG binder-2 – molecules binding r(CAG) RNA repeats, late stage dose response; shares compounds with rCAG binder-1; r(CAG) RNA TO-PRO-1 dye displacement, fluorescence; IC50, µM; 100% of 30 active
# Hits are given with their value; 0 = inactive; - = no result shown. An excerpt weighted towards active compounds, which were near 3.8% of everything screened. Unless noted, how the calls were made is not given here.
SMILES,B2AR ag,Exocytosis inh,rCAG binder-1,MPTP inh,T cell modulator,V-ATPase pH,rCAG bind conf,DNA CAG counter,others
COc1cc(/C=C2\SC(=S)N(NS(=O)(=O)c3ccccc3)C2=O)ccc1O,0,0,0,0,0,0,-,-,
O=C1NC(=Nc2ccccc2)S/C1=C\C=C\c1ccco1,0,0,68.8,0,0,0,61.5,30.5,
CC1(C(=O)NS(=O)(=O)c2cccs2)CCN1C(=O)c1ccccc1CCc1ccccc1 (stereo not drawn),-,0,43.8,0,-,-,0,7.0,
CCOc1ccc(C2C(C(=O)c3ccc(C)o3)=C(O)C(=O)N2c2cc(C)on2)cc1OC (stereo not drawn),0,0,0,0,0,0,-,-,
CCOc1ccccc1NC(=O)c1cc2c(C)nn(-c3ccccc3)c2s1,-,-,0,-,-,-,-,-,
Cc1cc(C(=O)N/N=C/c2cc(Br)cc([N+](=O)[O-])c2O)c2ccccc2n1,0,0,49,0,0,0,58,20,
COc1cc(/C=C2\SC(=S)N(NS(=O)(=O)c3ccc(C)cc3)C2=O)ccc1O,0,0,45.5,0,0,0,0,9.9,
COc1ccc(C)cc1Nc1nnc(C)c(=O)[nH]1,0,0,0,0,0,0,-,-,
CC1CCC(N2CCN(c3ccc([N+](=O)[O-])cc3)CC2)CC1 (stereo not drawn),0,0,0,0,0,0,-,-,
CCN(CC)CCCN1C(=O)C2=C(C1=O)C1N(C)c3ccccc3[C@@]13C[C@@H](CO)N(C(=O)CCC(=O)OC)C3=N2 (stereo partly drawn),-,-,0,-,-,-,-,-,
COC(=O)[C@H](CC(C)C)N(CCCc1cn(Cc2ccccc2)nn1)S(=O)(=O)c1ccccc1Br,-,-,0,-,-,-,-,-,
NS(=O)(=O)c1ccc(N=Nc2c(=O)[nH]n3c(=O)c4c([nH]c23)CCCC4)cc1,0,0,0,0,0,0,-,-,
COC(=O)c1c(C)[nH]c(C)c1-c1ccc(C)cc1,0,0,43,0,0,0,0,0,
O=C(Nc1cc(Cl)ccc1C(=O)O)c1ccc(CN2C(=O)c3ccccc3C2=O)cc1,0,0,59.3,0,0,0,84.7,72.0,
Cc1cccc(N=C2NC(=O)/C(=C/C=C/c3ccco3)S2)c1C,0,0,66.6,0,0,0,64.0,30.9,
O=C(CCc1ccccc1)N[C@H]1[C@@H](OC(=O)c2ccc([N+](=O)[O-])cc2)CCC[C@]12C(=O)N(Cc1ccccc1)c1ccccc12,-,-,0,-,-,-,-,-,
CC(CCN1CCC(C(O)(c2ccccc2)c2ccccc2)CC1)Oc1ccc(C#N)c(F)c1 (stereo not drawn),-,-,0,-,-,-,-,-,
COc1ccc(-n2c(SCC(=O)Nc3ccccc3)nnc2-c2ccc(NS(=O)(=O)c3ccc(C)cc3)cc2)cc1,0,0,0,0,0,0,-,-,
Cc1cccc(-n2nc(C)c3c(C(=O)O)cc(-c4cccs4)nc32)c1,0,0,81,0,0,0,74,34,dCAG dye DR=6.3;dCAG TOPRO ctr=1.4;rCAG binder-2=0.58
COc1ccc(NC(=O)CSc2nc(-c3ccco3)nc3cc(=O)[nH]n23)cc1Cl,0,0,54.4,0,0,0,35.7,13.8,
Cc1ccc(S(=O)(=O)Oc2ccccc2/C=C2/SC(=O)NC2=O)cc1,0,0,43.9,0,0,0,35.7,7.0,
COc1cc(NC(=O)c2ccc3c(c2)OCO3)c2ncccc2c1,0,0,0,0,0,0,-,-,
COc1ccc(N2CCCC2)c(NC(=O)COc2ccccc2Cl)c1,0,0,0,0,0,0,-,-,
O=C(CC1SC(=O)N(c2ccccc2)C1=O)Nc1ccc(Br)cc1 (stereo not drawn),0,0,42,0,0,0,0,8.1,
Cc1nn(-c2ccccc2)c2nc(-c3ccco3)cc(C(=O)O)c12,0,0,54,0,0,0,71,27,dCAG dye DR=4.3;dCAG TOPRO ctr=6.1;rCAG binder-2=2.5
SMILES,B2AR ag,Exocytosis inh,rCAG binder-1,MPTP inh,T cell modulator,V-ATPase pH,rCAG bind conf,DNA CAG counter,others
CC1(C(=O)NS(=O)(=O)c2cccc(Cl)c2)CCN1C(=O)c1ccccc1CCc1ccccc1 (stereo not drawn),-,0,60.9,0,-,-,59.7,21.7,
COCC(=O)N1CCC(C(=O)NCC2COc3ccccc3O2)CC1 (stereo not drawn),-,-,0,-,-,-,-,-,
C=CCn1c(SCC(=O)C(C)(C)C)nnc1-c1ccc(Cl)cc1,-,-,0,-,-,-,-,-,
Cc1cc(OCC(=O)N[C@@H](CSCc2ccccc2)C(=O)O)c2c(C)c(C)c(=O)oc2c1,0,0,49,0,0,0,54,13,
CCC(C(=O)Nc1ccccc1C(=O)N1CCCC1)N1C(=O)c2ccccc2C1=O (stereo not drawn),0,0,0,0,0,0,-,-,
O=C(O)CSc1cc(NS(=O)(=O)c2ccc(Br)cc2)c2ccccc2c1O,0,0,39.5,0,0,0,57.0,22.6,
Cc1cc(F)ccc1S(=O)(=O)Nc1ncnc2sc3c(c12)CCC3,0,0,0,0,0,0,-,-,
O=c1oc2ccccc2cc1-c1nc(-c2cccs2)cs1,0,0,41,0,0,0,0,8.6,
CCSc1nc2sc3c(c2c(=O)[nH]1)CCc1ccccc1-3,0,0,0,0,0,0,-,-,
O=C1NC(=O)/C(=C\c2ccccc2OCc2ccccc2)S1,0,0,68.7,0,0,0,57.6,19.7,
CCCCCCc1c(C)c2ccc(OCC(=O)N[C@@H](Cc3ccccc3)C(=O)O)cc2oc1=O,0,0,46,0,0,0,76,31,dCAG dye DR=0
C#CCNC(=O)C[C@H]1C(=O)N(Cc2ccc(OC)cc2)C2=CCCC[C@@]21C(=O)OCC,-,-,0,-,-,-,-,-,
Oc1ccc(Cl)cc1CNc1cnc2ccccc2c1,0,0,0,0,0,0,-,-,
COc1ccc(CCNC(=O)c2ccccc2NS(=O)(=O)c2c(F)cccc2F)cc1,0,0,48,0,0,-,0,9.9,
COC(=O)c1ccc(CN2C(=O)[C@]3(OCCC=C[C@H]3C)c3cc(OC)ccc32)cc1,-,-,0,-,-,-,-,-,

# Screens from PubChem BioAssay.
